From article PMC9587871 (Asian Pacific Journal of Cancer Prevention : APJCP, 2022)
Where “and” joins values, the source holds several entries; their conditions need not be identical. Equal entries are not always repeated. Where two headings read alike, the source gives them in different places. Values belong to the compound of their own block, whether it stands above or below them.

Experiments:
[1] = DPPH radical scavenging assay; conditions: 30 minutes incubations; n=4
[2] = test system: colorectal HT29 cancer cell line; assay: SRB antiproliferative assay, HT29; assay type: cell-based
[3] = test system: Leukaemia K562 cancer cell line; assay: SRB antiproliferative assay, K562; assay type: cell-based
[4] = test system: breast MCF7 cancer cell line; assay: SRB antiproliferative assay, MCF7; assay type: cell-based
[5] = test system: LPS-induced NO production in RAW 264.7 macrophages (Nitric oxide synthase); assay: Griess assay of LPS-induced NO production in RAW 264.7 macrophages; assay type: cell-based; conditions: read-out: NOS- IC50 value, LPS-prompted RAW264.7 macrophages, 24h incubations, n=4
Summary of the method: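 LPS-stimulated RAW264.7 macrophages exposed to the test compound; NO read by Griess assay. IC50 calculated within the tested dose range. Indomethacin used as reference. Data are mean ± SD of 4 independent replicates.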

- DPPH radical scavenging IC50 value [1]: (21.83±1.10) μg/mL
Structure (SMILES): O=C1O[C@H]([C@@H](O)CO)C(O)=C1O [Ascorbic acid]

Structure (SMILES): N.N.[Cl][Pt][Cl] [Cisplatin]
- IC50 ([2]; read-out: Cytotoxicity (as of %Control) IC50 value, HT29, 72 h incubations, n=4): 45.1 ± 7.9 µM
- IC50 ([2]; read-out: Cytotoxicity (as of %Control) IC50 value, HT29, 72 h incubations, n=4, listed as cisplatin): 45 µM
- IC50 ([3]; read-out: Cytotoxicity (as of %Control) IC50 value, K562, 72 h incubations, n=4, NI is lack of cytotoxicity within the tested 0.1-200 μg/mL range): 180 ± 21 µM
- IC50 ([3]; read-out: Cytotoxicity (as of %Control) IC50 value, K562, 72 h incubations, n=4, NI is lack of cytotoxicity within the tested 0.1-200 μg/mL range, listed as cisplatin): 180 µM
- IC50 ([4]; read-out: Cytotoxicity (as of %Control) IC50 value, MCF7, 72 h incubations, n=4): 28.1 ± 4.4 µM
- IC50 ([4]; read-out: Cytotoxicity (as of %Control) IC50 value, MCF7, 72 h incubations, n=4, listed as cisplatin): 28 µM

- IC50 ([5]; Mus musculus, RAW264.7, 24 h): 120 µM and 42.8 µg/mL
- IC50 [5]: 119 ± 3.02 µM
Structure (SMILES): COc1ccc2c(c1)c(CC(=O)O)c(C)n2C(=O)c1ccc(Cl)cc1 [Indomethacin]
